# In the library only some 2.7% were active in any assay of this set; here they are far more common.
# PG9 Ab binder: PG9 antibody binding by small molecule; TR-FRET gp120-PG9 antibody binding; inhibition, % at 6.7 µM; 360,000 tested, 0.43% active; AID 624416; in the data active = inhibition above about 8.5%
# NR1D1 modulator: Rev-erb alpha (human) modulation | 370,000 tested, 0.79% active | Rev-erbα–FITC-DNA binding, fluorescence polarization, 90 min | P20393 | AID 1259318 | activity, % at 10 µM;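 active = activity above about 14%, limit read from the data; passing the limit was not always enough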;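 note: 0% = DMSO wells with 35 nM protein and 100% = DMSO wells with 750 nM protein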
# Target sequence (P20393 whole entry, looked up): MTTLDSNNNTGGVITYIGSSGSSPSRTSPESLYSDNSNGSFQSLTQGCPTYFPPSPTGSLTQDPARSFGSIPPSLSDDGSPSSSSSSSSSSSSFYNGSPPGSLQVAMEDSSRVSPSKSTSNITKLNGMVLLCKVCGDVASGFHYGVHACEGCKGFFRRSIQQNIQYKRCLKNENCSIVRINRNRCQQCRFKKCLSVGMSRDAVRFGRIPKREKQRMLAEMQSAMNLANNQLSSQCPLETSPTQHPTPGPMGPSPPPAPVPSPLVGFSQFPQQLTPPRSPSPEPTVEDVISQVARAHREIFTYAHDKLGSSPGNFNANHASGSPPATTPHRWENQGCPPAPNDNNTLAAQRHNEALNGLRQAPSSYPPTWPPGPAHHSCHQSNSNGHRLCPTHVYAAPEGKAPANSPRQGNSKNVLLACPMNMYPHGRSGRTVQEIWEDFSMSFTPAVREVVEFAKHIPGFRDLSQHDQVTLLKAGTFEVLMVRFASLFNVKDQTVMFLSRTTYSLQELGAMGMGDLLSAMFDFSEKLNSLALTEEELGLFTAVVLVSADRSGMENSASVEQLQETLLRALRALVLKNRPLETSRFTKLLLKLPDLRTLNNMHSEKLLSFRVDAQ
# MC4R barr agon: activates human MC4R beta-arrestin recruitment; P32245; U2OS MC4R beta-arrestin complementation, luminescence; percent of melanotan II response, DMSO zero; 360,000 tested, 0.98% active; activation, % at 8.9 µM;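 active = activation above a per-plate cutoff, the mean activation of sample wells on that plate plus 3 SD, cut at about 8% in these data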
# MC4R antagonist: human MC4R antagonism in cAMP assay | inhibition, % at 6.5 µM | 360,000 tested, 0.48% active | MC4R-expressing cells, MTII-stimulated cAMP, LANCE TR-FRET;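 active = inhibition above its plate's cutoff, the mean of tested wells on that plate plus 3 SD, cut at about 29% in these data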;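 note: 0% = Melanotan II alone and 100% = Melanotan II plus saturating MCL0020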
#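 System – human MC4R-expressing U2OS cells · Also added – Melanotan II · Dosing – one concentration, 6.5 µM nominal · Timing – 30-min compound, 1-h challenge, 1-h detection, room temperature · Measured by – Eu-cAMP/anti-cAMP TR-FRET, emission 671 nm · Replicates – singlicate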
# NR2E3 ag-1: NR2E3 (human) agonism | Q9Y5X4 | GST-NR2E3/biotin-RetCOR TR-FRET, 1536-well | inhibition of corepressor binding, % at 4.78 µM | 320,000 tested, 0.12% active | AID 2300;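 active = percent inhibition above the cutoff of mean plus 3 SD of all tested compounds, set per screening campaign, cut at about 20% in these data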;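 note: 0% = DMSO wells and 100% = biotin wells as full block of FRET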
#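 Material: NR2E3–RetCOR corepressor complex / Amount: 1.35 nM GST-NR2E3 / Medium: Tris pH 7.5 / Compound: single nominal compound dose of 4.8 µM / Incubation: 5 h at 4 °C / Technique: TR-FRET, Eu(K)-anti-GST donor, streptavidin-D2 acceptor, ex 340, em 617/671 nm / Read-out basis: percent loss of FRET ratio relative to control wells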
# NR2E3 ag-2: activates human NR2E3 receptor; Q9Y5X4; CHO-S Gal4-NCOR/VP16-NR2E3 two-hybrid, luciferase; inhibition of corepressor binding, % at 3.98 µM; 360,000 tested, 0.35% active; AID 602229;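 active = inhibition above the mean of all tested compounds plus 3 SD, cut at about 70% in these data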;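 note: 0% = DMSO with NR2E3 transfected cells and 100% = cells lacking NR2E3 construct; higher means lower luciferase signal from less NR2E3 corepressor binding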
# PG9 binder conf: PG9 antibody binding, confirmed | shares compounds with PG9 Ab binder | TR-FRET PG9 antibody binding, biochemical | inhibition, % at 6.7 µM | 1,500 tested, 90% active | AID 651571; in the data active = inhibition above about 9%
# PGV04 counter: counter-screen for PG9 binders: binding control antibody PGV04 | shares compounds with PG9 Ab binder | TR-FRET PGV04 antibody-gp120 binding, biochemical | inhibition, % at 6.7 µM | 1,500 tested, 95% active; in the data active = inhibition above about 9.5%
# An asterisk follows results filed as active; nt = no result given.
SMILES,PG9 Ab binder,NR1D1 modulator,MC4R barr agon,MC4R antagonist,NR2E3 ag-1,NR2E3 ag-2,PG9 binder conf,PGV04 counter
Oc1ccc2c(ccc3[nH]cnc32)c1,-1.8,-7.6,-0.8,1.8,-0.9,8.0,nt,nt
CN(C)S(=O)(=O)c1ccc(N2CCCC2)c(C(=O)NCc2cccc(C(F)(F)F)c2)c1,12.2*,7.4,3.2,1.7,-2.6,-4.7,17.1*,25.0*
O=C(NCCC1=CCCCC1)c1coc(=O)c(Br)c1,45.9*,9.4,-0.1,-1.3,0.9,42.5,57.3*,64.1*
CC(C)(C)OC(=O)N1CCC[C@H]1c1nnc(SCc2ccccc2)o1,2.0,0.4,0.8,4.2,-0.2,-8.4,nt,nt
CCN(C[C@H]1N[C@@](CC)(C(=O)OC)[C@H]2C(=O)N(Cc3ccccc3)C(=O)[C@@H]12)C(=O)Nc1ccc(Cl)cc1,-1.5,-3.1,0.3,17.6,nt,-16.1,nt,nt
CCn1c(SCc2nc(CC(=O)Nc3ccccc3OC)no2)nnc1-c1cccs1,-0.9,5.3,-1.2,-0.3,2.0,-21.4,nt,nt
CC(OC(=O)/C=C/c1ccc2ccccc2n1)C(=O)NCc1ccccc1 (centres undefined),15.3*,10.5,-4.2,-1.9,-1.5,13.7,11.4*,13.2*
NC(=O)C1CCN(c2cc(N3CCOCC3)ccc2[N+](=O)[O-])CC1,-2.1,-1.9,0.1,3.0,-0.1,12.5,nt,nt
COC(=O)Cn1c(=NC(=O)c2sc3ccccc3c2Cl)sc2cc(S(N)(=O)=O)ccc21,11.3*,11.6,4.4,1.1,-117.2,14.1,21.6*,27.7*
CCOC(=O)CNC(=O)CSc1nc(C(C)C)nc2c1cnn2-c1ccccc1,8.6*,-1.1,-1.1,12.9,nt,-19.7,10.2*,15.2*
CCOC(=O)Cn1c(=NC(=O)c2sc3ccccc3c2Cl)sc2cc(S(N)(=O)=O)ccc21,9.9*,-0.5,6.3,5.3,-25.6,-14.6,12.2*,28.1*
CCOC(=O)C1=C(O)C(=O)C(C(=O)OCC)C1 (centres undefined),-1.3,4.7,-2.2,2.4,nt,5.2,nt,nt
CCN(CC)c1ccc2cc(-c3nc4ccccc4n3C)c(=O)oc2c1,10.1*,10.7,4.0,-25.6,2.9,-43.8,11.4*,17.2*
Cc1cc(SCn2nnc3ccccc3c2=O)nc2ccccc12,0.8,-1.7,3.4,1.3,-4.1,-9.6,nt,nt
O=C(Nc1ccccc1)c1ccc(-c2ccc(F)cc2)s1,18.6*,19.0,2.3,-2.5,4.7,-2.9,20.4*,28.3*
CC(=O)c1sc(NC(=O)C(C)C)nc1C,47.7*,-2.2,0.3,10.5,-1.1,-14.0,46.4*,64.4*
COc1ccc(-c2csc(-n3ncc(C(=O)O)c3C(F)(F)F)n2)cc1,16.2*,-1.4,2.1,4.2,7.6,-104.8,21.8*,36.1*
CN(N=Nc1ccccc1C(=O)O)C1CCCCC1,2.2,-4.0,-0.7,3.0,nt,1.6,nt,nt
COC(=O)c1sc(NC(=O)C2CCCCC2C(=O)O)c(C(=O)OC)c1C (centres undefined),12.7*,-3.0,-2.7,12.1,17.3,-14.8,17.7*,22.8*
CSc1ccc(C#N)cc1NC(=O)c1ccc(Cl)cc1Cl,10.7*,9.8,-0.6,10.1,2.4,-4.7,19.4*,23.8*
O=C(Nc1nnc(C2=COCCO2)o1)c1ccc(S(=O)(=O)N2CCOCC2)cc1,-2.7,-1.3,-1.2,-3.0,1.7,13.5,nt,nt
CC(=O)c1sc(Nc2ccccn2)nc1C,30.1*,0.0,-1.2,7.9,9.4,-7.2,38.5*,51.0*
Cc1cc(C)c2nc(SCC(=O)NC(=O)c3cccn3C)cc(C)c2c1,14.6*,19.6,1.4,-1.6,3.5,-19.9,12.7*,26.6*
CC(=O)Nc1sc(C)c(C)c1C(=O)OCC(=O)Nc1ccc(S(N)(=O)=O)cc1,9.6*,16.0,-1.0,11.6,nt,-20.2,12.6*,23.3*
COC(=O)c1sc2nc(SCc3cccc(Cl)c3)n(N)c(=O)c2c1C,-1.1,20.0,3.0,-3.0,5.4,6.7,nt,nt
N#Cc1cn(Cc2ccco2)c(=O)[nH]c1=O,-0.9,-5.5,-2.1,2.4,nt,21.1,nt,nt

# High-throughput results deposited in PubChem BioAssay by several laboratories.
